# Screens: PubChem BioAssay, The Scripps Research Institute Molecular Screening Center
# OPRM1-OPRD1 inv: inverse agonists of human mu-delta opioid receptor heterodimerization; P35372+P41143; hit rate 0.21% among 340,000; inhibition, % at 9.3 µM; cell-based MOR-DOR heterodimer luminescence, inverse agonism; in the data active means inhibition above about 22%, passing the limit was not always enough;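 further: 0% = cells with DMSO and 100% = wells without cells with DMSO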
# HTR5A inv ag: counter-screen for OPRM1-OPRD1 inverse agonists: human HTR5A inverse agonism; P47898; hit rate 0.083% among 340,000; inhibition, % at 9.3 µM; HTR5A cell line, luminescence; in the data active means inhibition mostly above about 23%, no sharp cut-off; inactive means mostly below about 18%;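 further: 0% = cells with DMSO and 100% = no-cell wells with DMSO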
# Target sequence (P47898 whole entry, looked up): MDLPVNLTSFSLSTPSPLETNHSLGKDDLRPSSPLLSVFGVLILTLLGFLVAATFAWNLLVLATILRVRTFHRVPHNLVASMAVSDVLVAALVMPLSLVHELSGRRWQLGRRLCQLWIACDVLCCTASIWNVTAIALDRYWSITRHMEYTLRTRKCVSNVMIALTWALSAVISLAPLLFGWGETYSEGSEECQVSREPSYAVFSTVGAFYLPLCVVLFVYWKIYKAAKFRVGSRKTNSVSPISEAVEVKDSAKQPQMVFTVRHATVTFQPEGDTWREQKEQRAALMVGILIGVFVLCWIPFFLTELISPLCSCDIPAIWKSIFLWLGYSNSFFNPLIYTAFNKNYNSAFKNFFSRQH
# MC4R ag barr: agonists of human melanocortin 4 receptor (MC4R) beta-arrestin; U2OS MC4R beta-arrestin complementation, luminescence; percent of melanotan II response, DMSO zero; P32245; hit rate 0.98% among 360,000; AID 540308; activation, % at 8.9 µM;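 active means activation above a per-plate cutoff, the mean activation of sample wells on that plate plus 3 SD, cut at about 8% in these data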
# HTR5A ag ctr: activates human HTR5A in OPRM1-OPRD1 agonist counter-screen; P47898; HTR5A agonist assay, luminescence, cell-based; activation, % at 9.3 µM; hit rate 0.61% among 340,000; in the data active means activation mostly above about 9.5%, no sharp cut-off; inactive means mostly below about 7.6%;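 further: 0% = cells with vehicle only and 100% = reference agonist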
# MC4R antag cAMP: human MC4R antagonism in cAMP assay | inhibition, % at 6.5 µM | P32245 | MC4R-expressing cells, MTII-stimulated cAMP, LANCE TR-FRET | hit rate 0.48% among 360,000 | AID 540295;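 active means inhibition above its plate's cutoff, the mean of tested wells on that plate plus 3 SD, cut at about 29% in these data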;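 further: 0% = Melanotan II alone and 100% = Melanotan II plus saturating MCL0020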
#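 system = U2OS cells with stable human MC4R expression | also added = Melanotan II challenge after compound preincubation | dosing = one concentration, 6.5 µM nominal | incubation = compound 30 min, challenge 1 h, detection 1 h | measured by = TR-FRET with Eu-cAMP and labeled anti-cAMP, 671 nm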
# OPRM1-OPRD1 ag: OPRM1-OPRD1 heterodimerization agonism; cells, luminescence; activation, % at 9.3 µM; hit rate 0.3% among 340,000; AID 504326; in the data active means activation above about 18%;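 further: 0% = vehicle-treated cells and 100% = reference agonist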
# cAMP nonselect: counter-screen for MC4R antagonists: nonselective cAMP signaling inhibitors; hit rate 26% among 1,600; shares compounds with MC4R antag cAMP; inhibition, % at 6.5 µM; parental U2OS, forskolin cAMP, LANCE TR-FRET;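 active means mean inhibition over triplicates above the low-control well mean plus 3 SD, set per campaign, cut at about 13% in these data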;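 further: signal is single emission at 671 nm which falls as cellular cAMP rises; 0% = forskolin-stimulated wells and 100% = buffer without forskolin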
# MC4R antag conf: human MC4R cAMP antagonism confirmation | inhibition, % at 6.5 µM | hit rate 27% among 1,600 | shares compounds with MC4R antag cAMP | MC4R-expressing cells, MTII-stimulated cAMP, TR-FRET; in the data active means inhibition above about 29%;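 further: 0% = agonist stimulated wells alone and 100% = agonist stimulated wells plus saturating reference antagonist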
# Active calls of the source: *; / = no result given. Most compounds without a hit are left out; they make up all but 2.4% or so of the library.
SMILES,OPRM1-OPRD1 inv,HTR5A inv ag,MC4R ag barr,HTR5A ag ctr,MC4R antag cAMP,OPRM1-OPRD1 ag,cAMP nonselect,MC4R antag conf
Cc1nn(C)cc1CN(C)C(=O)CCc1nnc(CCC2CCCCC2)o1,4,9,0,2,11,-1,/,/
CCCCN(CCCC)CCNC(=O)c1cn(CC)c2ccc(S(=O)(=O)N3CCc4ccccc4C3)cc2c1=O,21,6,0,3,2,-4,/,/
O=C(Cc1ccccc1)NCc1ccncc1,9,-16,-1,0,3,-2,/,/
O=C(Nc1ccccc1)N1CCc2c([nH]c3ccccc23)C1C(F)(F)F (stereo unspecified),-5,-18,1,8,35*,1,-3,-3
O=C(O)c1cccc2c1C(=O)c1ccc(N3CCN(Cc4ccc5c(c4)OCO5)CC3)cc1S2(=O)=O,/,/,2,/,33*,/,-1,-4
CC1C(=O)Nc2ccc(S(=O)(=O)N3CCN(c4cccc(C(F)(F)F)c4)CC3)cc2NC1=O (stereo unspecified),0,-44,0,6,2,0,/,/
C=C(C)C1CC=C(C)/C(=N/NC(=O)COc2ccccc2Cl)C1 (stereo unspecified),0,-18,-1,-1,33*,0,-2,-9
COc1ccc(-c2cc(C(=O)Nc3cc(C)on3)no2)cc1OC,7,4,-2,0,31*,-1,2,-1
Cc1[nH]c(C)c(C(=O)/C=C/c2ccc([N+](=O)[O-])cc2)c1C,-26,8,-2,-2,31*,5,11,31*
c1ccc(COc2ccc(-c3cc4nc(NCCN5CCOCC5)ccn4n3)cc2)cc1,/,/,2,/,33*,/,3,20
O=C(C=C(C(=O)c1ccccc1)c1ccccc1)c1ccccc1,5,6,-1,-2,6,-1,/,/
Cc1ccc(-c2nc(NC(=O)c3nn(C)cc3[N+](=O)[O-])sc2C)cc1,1,-3,-1,-1,-28,0,/,/
NS(=O)(=O)c1cccc(NC(=O)c2cccc3c(Br)cccc23)c1,-10,-2,1,1,43*,2,3,7
O=C(Nc1ccnc(-c2cccnc2)n1)c1cccs1,9,11,-1,4,4,-2,/,/
CCOC(=O)CCSc1nc(C)cc(C(F)(F)F)c1C#N,-31,-35,1,-1,-7,5,/,/
COc1cc(OC)cc(C(=O)N2CCN(Cc3ccccc3[N+](=O)[O-])CC2)c1,-14,-2,3,1,29*,2,-2,-9
O=C(OCc1ccc(F)cc1)c1ccc2c(c1)-c1ccccc1C2=O,-9,9,0,-4,11,2,/,/
O=C(COC(=O)c1ccccc1C(=O)c1ccc(Cl)c([N+](=O)[O-])c1)NC1CCCCCC1,-4,-3,-3,-9,64*,1,12,31*
C/C(=N\NC(=O)COc1ccccc1)c1cccs1,-5,9,1,-2,4,1,/,/
Fc1ccc(NC(=S)N/N=C/c2ccc(F)c(F)c2)cc1,-4,4,1,-2,4,1,/,/
c1ccc(-c2nnc(OCc3cccnc3)c3ccccc23)cc1,8,-9,-2,1,29*,-2,3,11
O=C(OCCN1CCCCC1)c1ccccc1Br,17,-1,0,0,30*,-4,-1,0
Cc1cc(C=O)c(C)n1-c1cccc(C(=O)O)c1,2,3,0,-1,33*,0,1,3
Cc1ccc(NC(=O)Nc2sc(=S)n(C)c2C)cc1,11,8,0,8,-2,-2,/,/
Cc1ccc(OCC(O)CN2CC3(C)CC2CC(C)(C)C3)cc1 (stereo unspecified),-6,-8,0,-2,21,1,/,/
SMILES,OPRM1-OPRD1 inv,HTR5A inv ag,MC4R ag barr,HTR5A ag ctr,MC4R antag cAMP,OPRM1-OPRD1 ag,cAMP nonselect,MC4R antag conf
COCC(=O)Oc1cc(-c2ccc(C)cc2C)c(OC(=O)COC)c(-c2ccc(C)cc2C)c1,/,/,0,/,30*,/,8,6
Cc1cc2nnc(SCC(=O)N3CCCCCC3)n2c(N)n1,8,1,-1,0,29*,-1,0,-12
Cc1ccc(OCc2nn3c(-c4ccco4)nnc3s2)cc1,9,-8,-1,-2,6,-2,/,/
CCCNC(=O)c1cc(C2CCCN(C(=O)c3ccccc3)C2)on1 (stereo unspecified),/,/,0,/,4,/,/,/
COCCNC(=S)N1CCN(Cc2ccc3c(c2)OCO3)CC1,17,-20,0,7,5,-3,/,/
Cc1cc(O)c(C2=Nc3ccccc3SC(c3ccc(Cl)cc3)C2)c(=O)o1 (stereo unspecified),8,-5,-3,0,31*,-2,3,4
Cc1cc(C)[n+](Cc2ccccc2)cc1C(N)=O,9,5,-3,-2,-6,-2,/,/
CCS(=O)(=O)N1Cc2ccccc2CC1C(=O)N(C)Cc1ccc(OC)c(F)c1 (stereo unspecified),4,-6,0,-2,34*,-1,-5,-14
CN(CCC#N)C(=O)COC(=O)c1ccccc1C(=O)c1ccc(Cl)c([N+](=O)[O-])c1,-6,-1,-4,0,33*,1,24*,5
Cc1ccc(C)c(C(=O)c2ccccc2NC(=O)c2ccccn2)c1,-15,-8,1,2,9,3,/,/
Cc1sc2nc(CN3CCOCC3)nc(Cl)c2c1C,7,6,-2,-3,32*,-1,11,28
COCCCNC(=O)c1cccc2c(-c3ccnn3C)coc12,/,/,0,/,5,/,/,/
COc1ccc(Cc2nnc(NC(=O)Nc3ccccc3F)s2)cc1,-24,-19,6,5,1,5,/,/
C/C(=N\NC(=O)c1ccc(Cl)c(Cl)c1)c1ccccn1,11,25,-3,-7,29*,-2,20*,27
Cc1ccc(NS(=O)(=O)c2ccc(C(=O)NCC(c3ccco3)N3CCCCC3)cc2)cc1 (stereo unspecified),2,-22,-2,2,2,0,/,/
CCOc1ccc(OCC)c(C2C(C#N)=C(N)N(c3cccnc3)C3=C2C(=O)CC(C)(C)C3)c1 (stereo unspecified),13,14,0,-2,7,-2,/,/
COc1ccc(OC)c2c1C(=O)C(Cl)=C(Cl)C2=O,-56,-4,-2,0,32*,11,73*,49*
